Rows were chosen to be rich in hits. Some 3.5% of all compounds tested hit in one or more screens of this group.
RGS4 block: inhibitors of human RGS4 | B-score at 10 µM | 310,000 compounds, 0.45% hits | HEK293 M3R/RGS4 inducible, Fluo-4 calcium flux; hits give high values; triggered by carbachol at its EC20;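 active = B-score, a plate-corrected calcium signal, over three deviations above library mean, with baseline fluorescence within five deviations of library mean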;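 note: RGS4 expression induced by doxycycline in cells with stable M3 receptor; B-score is computed from the integrated fluorescence ratio over baseline after carbachol; higher B-score means a larger calcium signal and so more RGS4 inhibition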
Target sequence (P49798 whole entry, looked up): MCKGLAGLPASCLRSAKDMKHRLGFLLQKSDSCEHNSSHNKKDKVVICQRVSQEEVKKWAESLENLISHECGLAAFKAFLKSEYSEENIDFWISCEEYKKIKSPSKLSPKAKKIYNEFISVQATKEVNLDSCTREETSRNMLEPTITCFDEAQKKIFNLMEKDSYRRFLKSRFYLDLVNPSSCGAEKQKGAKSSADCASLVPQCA
MrgX1 agonist: agonists of human MrgX1 receptor; MrgX1-HEK293 cells, Fluo-4 calcium fluorescence, agonist mode; hits give high values; B-score at 10 µM; 310,000 compounds, 0.44% hits; AID 588627;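 active = calcium response B-score plate-corrected fluorescence ratio at least 3 library SD, with starting fluorescence B-score inside 5 SD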
Target sequence (Q96LB2 whole entry, looked up): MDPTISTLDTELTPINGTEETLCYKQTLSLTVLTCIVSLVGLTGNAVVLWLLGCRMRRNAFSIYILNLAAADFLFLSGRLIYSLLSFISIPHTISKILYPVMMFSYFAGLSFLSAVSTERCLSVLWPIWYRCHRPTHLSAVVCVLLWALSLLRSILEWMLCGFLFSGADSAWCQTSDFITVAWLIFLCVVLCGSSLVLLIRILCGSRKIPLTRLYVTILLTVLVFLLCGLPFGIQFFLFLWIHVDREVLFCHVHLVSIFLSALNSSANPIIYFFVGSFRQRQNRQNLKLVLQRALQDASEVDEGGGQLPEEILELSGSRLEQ
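System: HEK293 cells stably expressing human MrgX1 receptor; Dosing: test compound in the initial addition of three; Schedule: overnight plating, then 30 min 37 °C plus 30 min room-temperature dye loading; Detection: kinetic calcium dye fluorescence, Fluo-4 NW; Controls: per-plate positive and negative controls for Z′ factor.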
MrgX1 antagonist: antagonists of human MrgX1 receptor; 310,000 compounds, 1.3% hits; AID 588676; B-score at 10 µM; Q96LB2; MRGX1-HEK293 calcium flux, Fluo-4, BAM8-22 antagonism; hits give low values;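 active = calcium-response B-score plate-corrected more than 3 library SD below zero, starting fluorescence within 5 deviations, no agonist response on first addition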;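 note: peak minus trough fluorescence over baseline after final BAM8-22 challenge near maximal dose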
MrgX1 PAM: allosterically activates human MrgX1 receptor signaling; B-score at 10 µM; AID 588675; Q96LB2; MrgX1-HEK293, Fluo-4 calcium flux, FDSS; hits give high values; 310,000 compounds, 0.63% hits;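 active = plate-corrected calcium response at least 3 library SD above typical, normal starting fluorescence, not activating the receptor alone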;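 note: compound read alongside a low EC10 to EC30 dose of BAM8-22 agonist; peak minus trough fluorescence over baseline measured at the second addition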
RGS4 pot: potentiators or activators of RGS4; HEK293 M3R/inducible RGS4, carbachol calcium flux Fluo4; hits give low values; B-score at 10 µM; 310,000 compounds, 0.92% hits;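 active = B-score of the integrated calcium signal more than 4 SD below the library mean, with starting fluorescence not abnormally high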;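 note: negative B-score means reduced calcium response which marks RGS4 activation or potentiation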
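Assay system: HEK293 FlpIn-TREx cells, stable M3R, doxycycline-inducible RGS4 / Probe or stimulus: carbachol, ECmax concentration / Times: overnight RGS4 induction, 30 min dye load 37 °C, 20 min compound RT / Signal: kinetic calcium fluorescence imaging with Fluo4-AM dye, 2 µM / Measure: Agonist-evoked peak-minus-minimum fluorescence over baseline, integrated ratio, B score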
MrgX1 ant reconf: confirmation of human MrgX1 receptor antagonists; shares compounds with MrgX1 antagonist; MrgX1-HEK293, BAM8-22 calcium flux, Fluo-4; hits give low values; remaining BAM8-22 calcium response % of control (hits give low values), % at 10 µM; 2,300 compounds, 19% hits;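 active = remaining agonist calcium response no higher than 100% minus 3 SD of agonist-only control wells, with starting fluorescence near control levels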;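 note: agonist BAM8-22 given at a near maximal EC90 to ECmax level; peak minus minimum fluorescence divided by baseline after agonist addition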
HEK293 Ca flux: MrgX1 antagonist counter-screen hit in parental HEK293 cells; Fluo-4 calcium fluorescence, FDSS; 4,000 compounds, 2% hits; shares compounds with MrgX1 antagonist; fluorescence ratio F(max-min)/F0 at 10 µM; AID 624111;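 active = duplicate-averaged calcium fluorescence ratio at least three times the standard deviation of buffer wells, a nonspecific response in parental cells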
HEK293 Ca counter: activity in parental HEK293 cells without MrgX1 | shares compounds with MrgX1 antagonist | parental HEK293 calcium flux, Fluo-4 fluorescence ratio; hits give high values | fluorescence ratio F(max-min)/F0 at 10 µM | 4,000 compounds, 0.4% hits | AID 624114;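 active = calcium fluorescence ratio, averaged over duplicates, at least 3 SD of the buffer-well ratio, meaning a nonspecific response in receptor-free cells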;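 note: untransfected parental HEK293 lacking MrgX1 used as counterscreen for MrgX1 allosteric activators; fluorescence change taken during the second addition on a kinetic imager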
HEK293 Ca cntr2: activity in parental HEK293 cells lacking MrgX1 receptor. shares compounds with MrgX1 antagonist. Fluo-4 calcium fluorescence (FDSS); hits give high values. fluorescence ratio F(max-min)/F0 at 10 µM. 4,000 compounds, 8.7% hits. AID 624115;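 active = calcium fluorescence ratio at least three times the spread of buffer wells, meaning a non-specific response in parental cells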
A number is an active result; - = inactive; . = no result shown; ! = not active in a repeat.

SMILES	RGS4 block	MrgX1 agonist	MrgX1 antagonist	MrgX1 PAM	RGS4 pot	MrgX1 ant reconf	HEK293 Ca flux	HEK293 Ca counter	HEK293 Ca cntr2
CCSc1nsc(NC(=O)Nc2cccc(F)c2)n1	-	-	-7.4	-	-	78%	-	-	-
CCOC(=O)C(NC(=O)c1ccccc1)=C(C)C	-	-	-8.9	-	-	-	-	-	-
O=C(NCCOc1cccnc1)C1CCC(=O)N(Cc2ccccc2F)C1 (stereo not given)	-	-	-	-	-	.	.	.	.
O=C(O)c1ccccc1NS(=O)(=O)c1cccc(-n2sc3ccccc3c2=O)c1	-	-	-6.27	-	-	43.7%	-	-	-
COCCN(CC1CCCN(C2Cc3ccccc3C2)C1)C(=O)CSC (stereo not given)	-	-	-	-	-	.	.	.	.
O=C(NC1CC1)C1CCN(S(=O)(=O)c2cc(Cl)ccc2Cl)CC1	-	-	-5.4	-	-	-	-	-	-
CC(C)(C)NC(=O)CN(CC1CCCO1)C(=O)CNS(=O)(=O)c1ccc(F)cc1 (stereo not given)	-	-	-	-	-	.	.	.	.
CCN(CC)c1ccc(/C=C2/C(=O)c3ccc(C(=O)O)cc3C2=O)cc1	.	-	-	-	.	.	.	.	.
CCCCCC[n+]1c(-c2ccccc2)csc1Nc1ccccc1	-	-	-	-	-	.	.	.	.
C(=C\c1ccccc1)/CN1CCN(c2ncnc3c2oc2ccccc23)CC1	-	-	-7.3	-	-	46.5%	-	-	-
Cc1cc(C)nc(NS(=O)(=O)c2ccc(N)cc2)n1	-	-	-4.7!	-	-	-	-	-	-
CC(C)c1ccc(NC2CCCN(C(=O)c3cnsn3)C2)cc1 (stereo not given)	-	-	-6.8	-	-	-	-	-	-
Cn1cccc1-c1nc2ccccc2n1Cc1ccccc1	-	-	-4.93	-	-	-	-	-	-
O=C(CCSc1ccccc1)N1CCCC1	-	-	-	-	-	.	.	.	.
COc1cc(/C=C2/SC(=O)NC2=O)ccc1OC(=O)c1ccco1	-	-	-	-	-	.	.	.	.
Cc1ccccc1CSCCNS(C)(=O)=O	-	-	-5.3	-	-	-	-	-	-
CCOc1ccccc1NC(=O)c1cc(Cl)ccc1NC(=O)c1ccco1	-	-	-5.2	-	-	-	-	-	-
Cc1nc(SCC(=O)O)c2oc3ccccc3c2n1	-	-	-	-	-	.	.	.	.
CC1C(=O)N2CCCc3cc(S(=O)(=O)Nc4ccccc4C(N)=O)cc1c32 (stereo not given)	-	-	-	-	-	.	.	.	.
Cc1c(Cl)cccc1NC(=S)NCCCN(C)C	-	-	-5.5	-	-	-	-	-	-
Cc1ccc(NC(=O)c2cccc(Oc3ccc([N+](=O)[O-])cc3)c2)c(C(=O)O)c1	-	-	-	-	-	.	.	.	.
Cc1ccc(C(=O)NCc2ccco2)cc1	-	-	-5.3	-	-	-	-	-	-
Cc1cc(NC(=O)CC2Oc3ccccc3NC2=O)ccc1Br (stereo not given)	-	-	-	-	-	.	.	.	.
COc1ccc(CC(=O)Nc2cc(=O)n(C)c(=O)n2C)cc1	-	-	-7.7	-	-	-	-	-	-
CCOC(=O)c1nn(-c2ccc(Cl)cc2C)ccc1=O	-	-	-	-	-	.	.	.	.
SMILES	RGS4 block	MrgX1 agonist	MrgX1 antagonist	MrgX1 PAM	RGS4 pot	MrgX1 ant reconf	HEK293 Ca flux	HEK293 Ca counter	HEK293 Ca cntr2
Cc1ccc(NC(=O)N2CCN(C(=O)C3CCCO3)CC2)cc1 (stereo not given)	-	-	-5.9	-	-	-	-	-	-
CCCCn1c(N)c(N(Cc2ccccc2OC)C(=O)c2ccc([N+](=O)[O-])s2)c(=O)[nH]c1=O	-	-	-	-	-	.	.	.	.
CC(CC(=O)N(C)c1c(N)n(Cc2ccccc2)c(=O)[nH]c1=O)c1ccccc1 (stereo not given)	-	-	-	-	-	.	.	.	.
CCOC(=O)N1CCN(C(=O)c2ccccc2N(C)S(C)(=O)=O)CC1	-	-	-7.6	-	-	-	-	-	-
COc1ccc(CN2CCNC(=O)C2CC(=O)NCCCn2cccn2)c(OC)c1 (stereo not given)	-	-	-	-	-	.	.	.	.
CC(=O)c1ccccc1C(=O)N(C)C1CCCN(Cc2ccccc2F)C1 (stereo not given)	-	-	-4.8	-	-	-	-	-	45
CN1CCc2c(sc3c2C(=O)NC(c2ccccc2)N3)C1 (stereo not given)	-	-	-9.5	-	-	-	-	-	-
COC1=NS(=O)(=O)c2ccccc21	-	-	-	-	-	.	.	.	.
CCN1c2ccccc2-c2nc3ccccc3n2C1c1cccs1 (stereo not given)	-	-	-6.1	-	-	-	-	-	-
CC(/C=N\NC(=O)Cn1c(C)nc2ccccc21)=C\c1ccccc1	-	-	-11	-	-	-	-	-	-
Cc1ccc(C)c(S(=O)(=O)N2CCN(C(=O)CSC(=S)N3CCCC3)CC2)c1	-	-	-5.3	-	-	-	-	-	-
CC1CCN(C(=O)CSc2nc3[nH]ncc3c(=O)[nH]2)CC1	-	-	-6.4	-	-	-	-	-	-
O=C(COc1coc(CN2CCN(c3ccccc3)CC2)cc1=O)Nc1ccc(F)cc1	-	-	-	-	-	.	.	.	.
Cc1ccc(OCC(=O)Nn2c(C)nc3ccccc3c2=O)c(C(C)C)c1	-	-	-11.2	-	-	-	-	-	-
O=C(Nc1ccc(F)cc1)Nc1cc(OCC(F)(F)F)cc(OCC(F)(F)F)c1	-	-	-5.98	-	-	61.8%	-	-	-
Cc1ccc(N2CN(Cc3ccco3)CNC2=S)c(C)c1	-	-	-6.25	-	-	-	-	-	-
COCCn1c(SCC(=O)N2CC(=O)Nc3ccccc32)nnc1-c1ccoc1C	-	-	-10.9	-	-	-	-	-	-
CN(C)C(CNC(=O)c1ccc(NS(=O)(=O)c2ccc(F)cc2)cc1)c1ccco1 (stereo not given)	-	-	-6.07	-	-	-	-	-	-
Cc1cc(OCc2nnc(SC(C)C(=O)O)n2Cc2ccccc2)ccc1Cl (stereo not given)	-	.	.	.	-	.	.	.	.
COc1ccc(-c2c([C@H]3[C@H]4C=CC[C@@H](C)[C@@H]4C(=O)N3Cc3ccccc3)ccc3ccccc23)cc1OC	-	-	-	-	-	.	.	.	.
CCCNC(=O)c1nc(C)n(-c2cc(Cl)ccc2Cl)n1	-	-	-8.2	-	-	81%	-	-	-
